Data published in the RNAGym collection of RNA variant scans (doi:10.1126/science.aae0568).
This sample holds only a part of the variants without activity.

B1: tRNA (parent)
chain: GUUCCGUUGGCGUAAUGGUAACGCGUCUCCCUCCUAAGGAGAAGACUGCGGGUUCGAGUCCCGUACGGAACG

Variants of: B1
Assay: yeast fitness relative to wild type (ratio to wild type); higher = fitter; tRNA-Arg(CCU), competitive growth, 37 C, YPD
Procedure, shortened: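 Variants of the tRNA-Arg(CCU) gene, chemically synthesised with a 3% per-site mutation rate at 69 sites, were placed at the native genomic locus in Saccharomyces cerevisiae. The pooled strains were competed in YPD at 37°C for 24 hours in six parallel replicates. Gene amplicons from the start population and from each end population were read by 100-nucleotide paired-end sequencing. Darwinian fitness relative to wild type came from changes in genotype frequencies; genotypes needed ≥ 100 starting reads, and estimates < 0.5 were set to 0.5.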

Row | Variant | yeast fitness
1 | GAUCCGUUGGCGUAAUGGUACCGCGUCUCCCUCCUAAGAAGAAGACUGCGGCUUCGAGUCCUGUACGGAACG | ≤ 0.5
2 | GAUACGUUGGCAUAAUGGUAACGCGUCUCCCUUCUAAGAAGAAGACUGCGGGUUCGAGUCCCGAACGGACCG | ≤ 0.5
3 | GAUUCGUUGCCGUAAUGGUAACGCGUCUCCCUCCUAAGGAGAAGACUGCGGGUUCGAGUCCCGUACGGAACG | 0.522
4 | GAUCCGUUGGCGUAAUGGUAACGGGUCCCCCUCCUAAGGUGAAGACUGCGGGUUCGAGUCCCGUACGGAACG | ≤ 0.5
5 | GAUCCGUUGGCGUACUGGUAACGCGUCUCCCUCCUAAGGAGAAGACUGCGGGUUCGUGUCUCGUACGGAACG | 0.504
6 | GAUCCGUUGGCGUAAUGGUAACGCGUCUCCCUCCUAUGGAGAAGACUGCGGGUUCGAGUCCCGUACGGACCG | 0.688
7 | GAUCCGUUGGCGUAAUGGUAACGCGUCUCCCUCCUACGGACAAGACUGCGGGUUCGAGUCCCGUAAGGAACG | ≤ 0.5
8 | GAUAGGUUGGCGUAAUGGUAACGCGUCUCCCUCCUGAGGAGAAGACUGCGGGUUCGAGUCCCGUACGGAACG | 0.524
9 | GAUCAGUUGGCGUAAUGGUAACGCGUCUCCCUCCUAAGGUGAAGACUGCGGGUUCGAGUCCCGUACGGAACG | 0.647
10 | GAUCCGUUGGCGUAAUGGUAACGCGUCUCACUCCUAAGGAGAAGACUGCGGAUUCGAGUCCCGUUCGGAACG | ≤ 0.5
11 | GAUCCGUUGGCGUAAUGGUAACGGGUCUCCCUCCUAAGGAGAAGACUGCGGGUUCGAGUCCCGUACGGAUCG | ≤ 0.5
12 | GAUCGGUUGGCGUAAUGGUAACGCAUCUCCCUCCUAAGGAGAAGACUGCGGGUUCGAGUCCCGUAUGGAACG | 0.532
13 | GAUCCGUUGGCGUUAUGGUAGCGCGUCUCCCUCCUAAGGAGAAGAGUGCGGGUUCGUGUCCCGUACGGCACG | ≤ 0.5
14 | GAUCCGUUGGCGUACUGGUAACGCGUCUCCCUCCUAAGGAGAAGACUGCGGGUUCGACUCCCGCACGGAACG | 0.53
15 | GAUCCGUUGGCGUCAUGGUAACGCGUCUCCCUCCUACGGAGAAGACUGCGGGUUCGAGUCCCGUACGGAACG | ≤ 0.5
16 | GAUCCGUUGGUGUAAUAGUAACGCGUCUGCGUCCUACGGAGAAGACUGCGGGUUCGAGUCCCGUAAGGAACG | ≤ 0.5
17 | GAUCCGUUGGCGUAAUGGUAACGCGUCUACCUCCUAAGGAGGAGACUGCGGGUACGAGUGCCGUACGAAACG | ≤ 0.5
18 | GAUCUGUGGGCGUAAUGGUGACGCGUCUCCCUCAUAAGGAGAAGACUGCGGGUUCGAGUCCCGUACGGAACG | ≤ 0.5
19 | GAUCCGUUGGCGUAAUGGUAACGCGUCUCACUCCUAAGGAGAAGACUGCGGGUUCGAGUCCCCUACGGAACG | ≤ 0.5

Row | Variant | yeast fitness
20 | GAUUCGUGGGCGUAAUGGUAAGGCGUCUCCCUCCUAAGGAGAAGACAGCGGGUUCGAGUCCCGUACGGACCG | ≤ 0.5
21 | GAUCCGUUGGCGUAAUGGUAACGCGUCUUCCUCCUAGGGAGAAGACUGCGGGUUCGAGUCCCGUACGGAACG | ≤ 0.5
22 | GAUCUGUUGGCGUAAUGGUAACGCGUCUCCCUCCUAAGGAGAAGACUGCGGGUUCGAGUCCCGUACGGCACG | 0.687
23 | GAUAGGUUGGCGUAAUGGUAACGCGUCUCCCUCCUAAGGAGAAGACUGCGGGUUCGAGUCCCGUGCGGAACG | ≤ 0.5
24 | GAUCCGUUGGCGUAAUGGUAACGCGUCUGCCUCCUAAGGAGAAGACUGCGGGUUCGAAUCCCGUACGGAACG | ≤ 0.5
25 | GAUCCGUUGGCGUAAUGGUAACGUGUCUCUCUGCUCCGGAGCAGACUGCGGGUUCGAGUCCCGUUCGGAACG | ≤ 0.5
26 | GAUCCGUUGGCGUAAUGGUAACGCGUCUCCCUCCUAAGGAGAAGCCUGCGGGUUCGAAUCUCGUACGGAACG | ≤ 0.5
27 | GAUCCGUUGGCGUAAUGGUAGCGCGUCUCCCUCCUAAGGAGAAGACUGCGGGUUCGAGUCCCGUACGGAACG | 1.04
28 | GAUCCGUUGGCGUAAUGGUAACGCGUCUCCCUCCUGAGGAGAAGCCUGCGGGUUCGAGUCCCGUACGCAACG | ≤ 0.5
29 | GAUCCGUUGGCGUAGUGGUAACGCGUCUCCCUCCUAAGGAGAAGUCUACGGGUUCGAGUCCCGUAGGGAACG | ≤ 0.5
30 | GAUCAGUUGGCGUAAUGGUAACGCGUCUCCCUCCUAAGGAGAAGACUGCGGGUUUGAGUCCCGUACGGAACG | ≤ 0.5
31 | GAUCCGUUGGCGUAAUGGUACCGCGUCUUCCUCCUAAGGAGAAGACUGCGGGUUCCAGUCCCGUACGGAACG | ≤ 0.5
32 | GAUCCGUUGGCGUAAUGGUUACGCGUCUCCCUCCUAAGGAGAAGCCUGCGGGUUCGAGUCCCGUACGGAACG | 0.728
33 | GAUGCGUUGGCGUAAUGGUAACGCGUCUCCCUCCUAAGGAAAAGACUGCGGGUUAGAGUCCCGUACGGAACG | ≤ 0.5
34 | GAUCCGUUGGCGUCAUGGUAACGCGUCUCCCUCAUAAGGAGAAGACUGUGGGUUUGAGUCCCGUACGGCACG | ≤ 0.5
35 | GAUCCGUUGGCGUAAUGGUAACGCGUCUACCUCCUAAGGAGAAGUCUGCGGGUUCGAGCCCCGUACGGAACG | 0.575
36 | GAUCCGUUGGUGUAAUGCUAACGCGUCUCCUUCCUAAGGAGGAGACUGCGGGUUCGAGUCCUGUACGGAACG | ≤ 0.5
37 | GAUCCGUUGGCGUAAUGGUAAAGCGUCUCCCUCCUAAGGCGAAGAGUGCGGGUUCGAGAUGCGUACGGAACG | ≤ 0.5
